Calls of active or inactive are those of the source. The rule behind the calls is not given here.

Assay [1] addresses Dipeptidyl peptidase 4 (Homo sapiens) (UniProt P27487). Put plainly: Inhibition of DPP4 in human brain derived endothelial cell extracts assessed as blockade of Gly-Pro-AMC substrate hydrolysis at 100 uM by fluorimetric assay. The format is cell-free. The essentials: (§1)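 Confluent human cells (glioblastoma LN18, LN229, LNZ308; brain endothelial HCEC; lung PO03 or skin PG98/5 fibroblasts) grown in DMEM with 4.5 g/L glucose and 10% FCS, then lysed in PBS (pH 7.2-7.4) containing 0.1% Triton X-100. Compound was diluted from methanol stock into water and preincubated 5-10 min at room temperature. Gly-Pro-AMC was then added. Duplicate wells.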

The target is the same in assay [2]. Put plainly: Inhibition of DPP4 in intact human brain derived endothelial cells assessed as blockade of Gly-Pro-AMC substrate hydrolysis at 100 uM by fluorimetric assay. The format is cell-based. Conditions: Endothelial cell. Put shortly: (§2)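 Confluent intact human glioblastoma (LN18, LN229, LNZ308), brain endothelial HCEC, or lung PO03 and skin PG98/5 fibroblast monolayers kept in PBS (pH 7.2-7.4) without detergent. Compound was diluted from methanol stock into water and preincubated 5-10 min at room temperature. Gly-Pro-AMC was then added and hydrolysis read by fluorescence. Duplicate wells.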

For assay [3], the target named is T1, Prolyl endopeptidase (Homo sapiens, UniProt P48147).
T1 sequence (P48147 whole entry): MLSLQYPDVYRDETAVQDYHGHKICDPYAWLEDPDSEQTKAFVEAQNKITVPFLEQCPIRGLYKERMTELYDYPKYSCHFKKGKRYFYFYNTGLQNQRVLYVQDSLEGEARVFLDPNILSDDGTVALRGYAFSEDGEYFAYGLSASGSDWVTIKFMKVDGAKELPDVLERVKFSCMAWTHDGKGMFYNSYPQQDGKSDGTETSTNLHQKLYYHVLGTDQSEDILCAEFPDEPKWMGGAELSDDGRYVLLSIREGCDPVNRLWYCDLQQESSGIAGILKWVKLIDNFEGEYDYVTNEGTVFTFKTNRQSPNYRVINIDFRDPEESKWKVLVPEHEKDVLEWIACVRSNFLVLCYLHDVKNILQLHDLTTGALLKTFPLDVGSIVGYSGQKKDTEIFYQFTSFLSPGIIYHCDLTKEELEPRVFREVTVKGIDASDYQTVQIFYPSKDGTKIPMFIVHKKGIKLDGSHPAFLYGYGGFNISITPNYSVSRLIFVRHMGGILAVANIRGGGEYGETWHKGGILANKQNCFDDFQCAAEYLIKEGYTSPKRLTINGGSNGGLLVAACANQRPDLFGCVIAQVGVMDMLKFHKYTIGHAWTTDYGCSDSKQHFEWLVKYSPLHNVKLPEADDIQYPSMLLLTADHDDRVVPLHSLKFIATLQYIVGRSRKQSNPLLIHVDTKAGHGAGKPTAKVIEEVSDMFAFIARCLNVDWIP
Briefly: Inhibition of prolyl oligopeptidase in intact human HCEC cells assessed as blockade of Z-Gly-Pro-AMC substrate hydrolysis by fluorimetric assay. The format is cell-based.

The target of assay [4] is T1, Prolyl endopeptidase. Briefly: Inhibition of prolyl oligopeptidase in human LN229 cell extracts assessed as blockade of Z-Gly-Pro-AMC substrate hydrolysis by fluorimetric assay.
Assay [5] concerns the target Dipeptidyl peptidase 4 (Homo sapiens) (UniProt P27487). Briefly: Inhibition of DPP4 in human fibroblast extracts assessed as blockade of Gly-Pro-AMC substrate hydrolysis at 100 uM by fluorimetric assay. Put shortly:
as §1

The target is the same in assay [6]. Briefly: Inhibition of DPP4 in human astrocyte derived cell extracts assessed as blockade of Gly-Pro-AMC substrate hydrolysis at 100 uM by fluorimetric assay. The essentials:
as §1

The target is the same in assay [7]. Briefly: Inhibition of DPP4 in intact human astrocyte derived cells assessed as blockade of Gly-Pro-AMC substrate hydrolysis at 100 uM by fluorimetric assay. Put shortly: as §2
Assay [8] addresses T1, Prolyl endopeptidase. Briefly: Inhibition of prolyl oligopeptidase in intact human LNZ308 cells assessed as blockade of Z-Gly-Pro-AMC substrate hydrolysis by fluorimetric assay. The format is cell-based.
In assay [9] the target is T1, Prolyl endopeptidase. Briefly: Inhibition of prolyl oligopeptidase in human LNZ308 cell extracts assessed as blockade of Z-Gly-Pro-AMC substrate hydrolysis by fluorimetric assay.
The target in assay [10] is T1, Prolyl endopeptidase. Briefly: Inhibition of prolyl oligopeptidase in intact human LN229 cells assessed as blockade of Z-Gly-Pro-AMC substrate hydrolysis by fluorimetric assay. The format is cell-based.
In assay [11] the target is T1, Prolyl endopeptidase. Briefly: Inhibition of prolyl oligopeptidase in human HCEC cell extracts assessed as blockade of Z-Gly-Pro-AMC substrate hydrolysis by fluorimetric assay. The format is cell-free.
The target in assay [12] is Dipeptidyl peptidase 4 (Homo sapiens) (UniProt P27487). Briefly: Inhibition of DPP4 in intact human fibroblasts assessed as blockade of Gly-Pro-AMC substrate hydrolysis at 100 uM by fluorimetric assay. The essentials: as §2
Chain of Dipeptidyl peptidase 4 (Homo sapiens) (P27487 whole entry, looked up): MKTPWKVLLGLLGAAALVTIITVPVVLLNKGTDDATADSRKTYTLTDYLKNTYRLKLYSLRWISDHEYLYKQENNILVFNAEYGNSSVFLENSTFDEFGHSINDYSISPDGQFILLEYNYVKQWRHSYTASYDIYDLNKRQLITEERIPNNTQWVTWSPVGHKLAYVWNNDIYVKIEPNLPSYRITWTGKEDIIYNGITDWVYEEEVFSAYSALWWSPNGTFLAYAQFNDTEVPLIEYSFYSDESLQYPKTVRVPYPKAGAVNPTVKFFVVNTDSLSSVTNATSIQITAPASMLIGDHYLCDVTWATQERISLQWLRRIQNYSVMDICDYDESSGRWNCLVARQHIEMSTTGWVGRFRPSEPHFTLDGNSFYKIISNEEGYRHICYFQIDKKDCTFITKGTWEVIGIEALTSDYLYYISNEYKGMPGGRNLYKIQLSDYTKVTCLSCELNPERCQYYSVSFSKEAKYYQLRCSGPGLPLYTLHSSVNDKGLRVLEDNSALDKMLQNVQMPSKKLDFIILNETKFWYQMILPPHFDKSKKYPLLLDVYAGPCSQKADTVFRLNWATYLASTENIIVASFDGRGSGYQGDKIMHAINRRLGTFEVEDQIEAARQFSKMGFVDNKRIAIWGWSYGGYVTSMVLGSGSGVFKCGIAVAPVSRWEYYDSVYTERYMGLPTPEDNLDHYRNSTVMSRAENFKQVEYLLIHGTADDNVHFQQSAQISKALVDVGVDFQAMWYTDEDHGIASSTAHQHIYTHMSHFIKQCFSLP
For assay [13], the target named is T2, Prolyl endopeptidase (Homo sapiens) (UniProt P48147).
T2 sequence (whole entry): T1 sequence (P48147 whole entry)
Briefly: Inhibition of prolyl oligopeptidase in human brain derived endothelial cell extracts assessed as blockade of Z-Gly-Pro-AMC substrate hydrolysis at 100 uM by fluorimetric assay. The format is cell-free. The essentials:
(§3)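 Confluent human glioblastoma (LN18, LN229, LNZ308), brain endothelial HCEC, or lung PO03 and skin PG98/5 fibroblasts extracted in PBS with 0.1% Triton X-100. Compound was diluted from methanol stock into water and preincubated 5-10 min at room temperature. Z-Gly-Pro-AMC was then added and read by fluorescence. Duplicate wells.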

The target in assay [14] is T2, Prolyl endopeptidase (Homo sapiens). Briefly: Inhibition of prolyl oligopeptidase in intact human fibroblasts assessed as blockade of Z-Gly-Pro-AMC substrate hydrolysis at 100 uM by fluorimetric assay. The essentials:
(§4)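 Intact confluent human glioblastoma (LN18, LN229, LNZ308), brain endothelial HCEC, or lung PO03 and skin PG98/5 fibroblast monolayers in PBS (pH 7.2-7.4), cells grown beforehand in DMEM with 10% FCS. Compound was diluted from methanol stock into water and preincubated 5-10 min at room temperature. Z-Gly-Pro-AMC was then added and read fluorimetrically. Duplicate wells.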

For assay [15] the target is unchanged. Briefly: Inhibition of prolyl oligopeptidase in intact human brain derived endothelial cells assessed as blockade of Z-Gly-Pro-AMC substrate hydrolysis at 100 uM by fluorimetric assay. The format is cell-based. Conditions: Endothelial cell. Put shortly: as §4
For assay [16] the target is unchanged. Briefly: Inhibition of prolyl oligopeptidase in human fibroblast extracts assessed as blockade of Z-Gly-Pro-AMC substrate hydrolysis at 100 uM by fluorimetric assay. Put shortly:
as §3

Assay [17] shares this target. Briefly: Inhibition of prolyl oligopeptidase in human astrocyte derived cell extracts assessed as blockade of Z-Gly-Pro-AMC substrate hydrolysis at 100 uM by fluorimetric assay. Put shortly: as §3
Assay [18] has the same target. Briefly: Inhibition of prolyl oligopeptidase in intact human astrocyte derived cells assessed as blockade of Z-Gly-Pro-AMC substrate hydrolysis at 100 uM by fluorimetric assay. The essentials:
as §4

The inhibition is the relative decrease from the control value, in per cent. The term IC50 denotes the midpoint of a concentration-inhibition curve. In the case of `N#C[C@@H]1CS[C@H]2C[C@@H](NC(=O)OCc3ccccc3)C(=O)N12`, the inhibition entry in [1], in assay [2], in assay [5], in assay [6], in assay [7] and in assay [12] was “inactive” throughout. The IC50 in assay [3] came out at 1300 nM; in assay [4], 500 nM; in [8] it was 2500 nM; in [9], 200 nM; in assay [10], 2000 nM; in assay [11], 700 nM.

For `N#CC1CCSC2CC(NC(=O)OCc3ccccc3)C(=O)N12` (racemic), the inhibition result in [1], in assay [2], in assay [13], in assay [5], in assay [6] and in assay [14] was “inactive” each time. Moreover, the inhibition entry in [15], in [7], in [17], in [12] and in assay [18] was “inactive” throughout. For the same compound, in assay [16], the inhibition stood at 10%.

Consider `N#CC1CCCCN1C(=O)CNC(=O)OCc1ccccc1` (racemic), for which the inhibition entry in [1], in assay [2], in [5], in [6], in assay [14] and in assay [15] was “inactive” throughout. For the same compound, the inhibition result in assay [7] and in [12] was “inactive” throughout. Also, the inhibition in [13] is 10%; in [16], 10%; in assay [17] it was greater than 50%; in [18], 10%.

On to `CC(C)(C)OC(=O)N1CCC[C@H]1C#N`, for which the inhibition entry in assay [1], in [2], in assay [13], in assay [5], in assay [6] and in assay [14] was “inactive” each time. In addition, the inhibition result in [15], in assay [7], in assay [16], in assay [17], in [12] and in [18] was “inactive” in each case.

`COC(=O)[C@@H]1CS[C@H]2C[C@@H](NC(=O)OCc3ccccc3)C(=O)N21`: the inhibition result in assay [1], in [2], in assay [13], in assay [5], in [6] and in assay [15] was “inactive” in each case. The inhibition entry in assay [7], in assay [17], in [12] and in [18] was “inactive” each time. The inhibition in assay [14] and in [16] was 10% in each case.

`N#C[C@H]1CS[C@@H]2C[C@H](NC(=O)OCc3ccccc3)C(=O)N12`: the inhibition result in assay [1], in [2], in assay [5], in assay [6], in [14] and in [15] was “inactive” in each case. Moreover, the inhibition entry in assay [7], in assay [16], in [12] and in [18] was “inactive” in each case. Also, the inhibition in [13] and in assay [17] was 10% throughout.

With `COC(=O)[C@@H]1CS[C@H]2C[C@H](NC(=O)OCc3ccccc3)C(=O)N21`, the inhibition result in [1], in assay [2], in assay [13], in assay [5], in assay [6] and in assay [15] was “inactive” in each case. Moreover, the inhibition result in assay [7], in assay [12] and in [18] was “inactive” throughout. In addition, the inhibition in [14], in assay [16] and in assay [17] was 10% throughout.

Consider `C[C@H]1O[C@H]2C[C@H](NC(=O)OCc3ccccc3)C(=O)N2[C@@H]1C#N`, for which the inhibition entry in assay [1], in assay [2], in assay [5], in assay [6], in [14] and in assay [7] was “inactive” each time. Besides, the inhibition result in assay [16], in [12] and in assay [18] was “inactive” throughout. Further, the inhibition in [13], in [15] and in assay [17] was 10% each time.

As to `N#C[C@@H]1CS[C@H]2C[C@H](NC(=O)OCc3ccccc3)C(=O)N12`, the inhibition result in [1], in [2], in assay [5], in assay [6], in assay [7] and in assay [12] was “inactive” throughout. Further, the inhibition result in [18] is “inactive”. Moreover, the inhibition in assay [13] is greater than 50%; in assay [14] it was 10%; in assay [15] it was 10%; in assay [16], 10%; in assay [17], 10%.

In the case of `N#C[C@H]1CS[C@@H]2C[C@@H](NC(=O)OCc3ccccc3)C(=O)N12`, the inhibition result in assay [1], in [2], in assay [5], in assay [6], in assay [14] and in assay [7] was “inactive” in each case. Further, the inhibition entry in assay [12] and in [18] was “inactive” each time. The inhibition in assay [13] is greater than 50%; in assay [15], 10%; in assay [16], 10%; in [17], 10%.

The values are drawn from ChEMBL document CHEMBL1153716, “Constrained peptidomimetics reveal detailed geometric requirements of covalent prolyl oligopeptidase inhibitors” (J Med Chem, 2009).
